Results as given in PubChem BioAssay AID504338 (NMMLSC, 2011).
A number with no mark means an inactive call.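 Rule for the calls: active = GFP response vs DMSO above 150% with enough events counted; inconclusive = fewer than 70 events counted for a yeast strain; inactive = the rest.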

assay: yeast TOR reporter LAP4-GFP retest – cell-based, third cherry pick, flow cytometry, confirmation (AID 504338);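 note: ratio to plate DMSO wells so 100% equals DMSO level rather than 0%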; details: S. cerevisiae LAP4-GFP strain, 3 h, at 10 µM, hits give high values
How it was run: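 System: Saccharomyces cerevisiae strain expressing LAP4-GFP fusion protein. Quantity: cells at 0.2 OD600. Medium: synthetic complete medium. Read-out basis: median GFP fluorescence as percent of plate DMSO-well average. Signal: high-throughput flow cytometry of GFP, single-cell scatter gate. Schedule: 3 h treatment, 30 °C. Dosing: single compound dose, 10 µM final.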

| SMILES | GFP response vs DMSO |
| --- | --- |
| CN(C)C(=O)Oc1ccnc2cc(Cl)ccc12 | 107% |
| CN1CCN(c2ncnc3ccc(Br)cc23)CC1 | 107% |
| C/C(O)=C(\C#N)C(=O)Nc1cc(Br)ccc1Br | 106% |
| CCN1CCN(c2ncnc3ccc(Br)cc23)CC1 | 108% |
| CN(C)C(=O)Oc1ccc(Cl)c2cccnc12 | 106% |
| Cc1ccc2c(c1N)C(=O)c1ccccc1C2=O | 104% |
